The values that follow come from ChEMBL document CHEMBL1125379, “Binding of phenylalkylamine derivatives at 5-HT1C and 5-HT2 serotonin receptors: evidence for a lack of selectivity” (J Med Chem, 1992).

The target of assay [1] is T1, 5-hydroxytryptamine receptor 2C (Rattus norvegicus, UniProt P08909).
T1 sequence (P08909 whole entry): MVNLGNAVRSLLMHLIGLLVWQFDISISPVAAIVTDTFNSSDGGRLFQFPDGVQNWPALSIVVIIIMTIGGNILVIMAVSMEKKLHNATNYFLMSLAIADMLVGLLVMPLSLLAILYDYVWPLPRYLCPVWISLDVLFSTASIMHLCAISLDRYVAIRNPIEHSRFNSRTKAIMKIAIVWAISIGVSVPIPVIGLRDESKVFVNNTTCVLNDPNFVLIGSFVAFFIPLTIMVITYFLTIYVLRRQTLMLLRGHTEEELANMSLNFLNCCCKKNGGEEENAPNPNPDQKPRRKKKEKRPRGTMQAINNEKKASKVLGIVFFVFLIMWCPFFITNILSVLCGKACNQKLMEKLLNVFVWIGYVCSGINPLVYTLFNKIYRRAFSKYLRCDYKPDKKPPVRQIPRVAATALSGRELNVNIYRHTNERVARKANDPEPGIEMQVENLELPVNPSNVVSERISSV
In words: Binding affinity towards 5-hydroxytryptamine 1C receptor from frontal cortical regions of male Sprague-Dawley rat homogenates, using [3H]mesulergine as radioligand. The method, boiled down:
(§1)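 Male Sprague–Dawley rat frontal cortex membranes were washed in Tris/EDTA/MgCl2 pH 7.4 with a 37 °C preincubation and resuspended with ascorbate and pargyline. Each tube held 10 mg wet tissue, 1 nM [3H]mesulergine and 100 nM spiperone to block 5-HT2 sites. Nonspecific binding was set with 1 μM mianserin. Tubes were incubated 15 min at 37 °C, in triplicate, then filtered. Ki = IC50/(1+D*/KD*).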

Assay [2] deals with T2, Serotonin 2 (5-HT2) receptor (Rattus norvegicus, UniProt P30994+P08909+P14842). Kind of assay: Binding affinity towards 5-hydroxytryptamine 2 receptor from frontal cortical regions of male Sprague-Dawley rat homogenates, using [3H]ketanserin as radioligand. In short, it runs like this:
(§2)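 Male Sprague–Dawley rat frontal cortex membranes were washed in 50 mM Tris, 0.5 mM EDTA, 10 mM MgCl2, pH 7.4, and resuspended with 0.1% ascorbate and 10^-6 M pargyline. Each tube held 5 mg wet tissue and 0.4 nM [3H]ketanserin. Nonspecific binding was set with 1.0 μM cinanserin. Tubes were incubated 15 min at 37 °C, in triplicate, then filtered on PEI-soaked glass fiber. Ki came from IC50 via Cheng–Prusoff, using the saturation KD.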

In assay [3] the target is Serotonin 2 (5-HT2) receptor (Rattus norvegicus) (UniProt P30994+P08909+P14842). In words: 5-HT1C selectivity was defined as the ratio between Ki(5-HT2)/Ki(5-HT1C). The format is protein assay. In short, it runs like this:
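Ratio of Ki values from rat frontal cortex competition assays. For 5-HT2: 0.4 nM [3H]ketanserin, with 1 μM cinanserin nonspecific. For 5-HT1C: 1 nM [3H]mesulergine plus 100 nM spiperone, with 1 μM mianserin nonspecific. Both were run 15 min at 37 °C in triplicate. Ki = IC50/(1+D*/KD*).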

For assay [4], the target named is T1, 5-hydroxytryptamine receptor 2C. Kind of assay: Compound was tested for binding affinity towards 5-hydroxytryptamine 1C receptor from frontal cortical regions of male Sprague-Dawley rat homogenates, using [3H]mesulergine as radioligand. In short, it runs like this: as §1
For assay [5], the target named is T2, Serotonin 2 (5-HT2) receptor. Kind of assay: Compound was tested for binding affinity towards 5-hydroxytryptamine 2 (5-hydroxytryptamine-2) receptor from frontal cortical regions of male Sprague-Dawley rat homogenates, using [3H]-ketanserin as radioligand. The method, boiled down:
as §2

Sequence of Serotonin 2 (5-HT2) receptor (Rattus norvegicus) (P14842 whole entry, looked up, one chain of several): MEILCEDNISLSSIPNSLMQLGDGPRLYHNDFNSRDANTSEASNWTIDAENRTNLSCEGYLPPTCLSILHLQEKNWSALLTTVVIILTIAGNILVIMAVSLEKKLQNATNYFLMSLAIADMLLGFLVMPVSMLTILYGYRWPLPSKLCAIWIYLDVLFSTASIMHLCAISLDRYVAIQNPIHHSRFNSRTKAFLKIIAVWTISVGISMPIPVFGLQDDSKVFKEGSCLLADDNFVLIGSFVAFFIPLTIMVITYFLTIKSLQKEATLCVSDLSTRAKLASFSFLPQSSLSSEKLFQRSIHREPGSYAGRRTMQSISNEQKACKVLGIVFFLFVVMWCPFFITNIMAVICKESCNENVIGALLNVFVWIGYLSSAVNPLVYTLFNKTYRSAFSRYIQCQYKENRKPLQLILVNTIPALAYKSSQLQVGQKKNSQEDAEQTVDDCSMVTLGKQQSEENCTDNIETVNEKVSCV
Sequence of Serotonin 2 (5-HT2) receptor (Rattus norvegicus) (P30994 whole entry, looked up, one chain of several): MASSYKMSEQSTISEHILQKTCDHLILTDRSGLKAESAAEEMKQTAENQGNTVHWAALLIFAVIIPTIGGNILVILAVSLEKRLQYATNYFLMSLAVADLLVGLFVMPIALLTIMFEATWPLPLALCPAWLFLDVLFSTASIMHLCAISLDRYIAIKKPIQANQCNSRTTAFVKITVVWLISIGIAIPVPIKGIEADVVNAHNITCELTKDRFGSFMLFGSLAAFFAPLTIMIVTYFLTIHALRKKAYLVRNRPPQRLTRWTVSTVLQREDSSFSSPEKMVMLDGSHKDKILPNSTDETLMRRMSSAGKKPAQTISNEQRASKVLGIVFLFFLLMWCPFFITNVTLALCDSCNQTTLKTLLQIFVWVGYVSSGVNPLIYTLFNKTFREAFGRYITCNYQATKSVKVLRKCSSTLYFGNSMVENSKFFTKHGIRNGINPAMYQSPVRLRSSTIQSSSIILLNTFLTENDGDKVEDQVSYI

For `CC(N)Cc1ccc(Br)cc1` (stereo unspecified), the affinity in assay [1], expressed as Ki, was 1480 nM.

For the molecule `CCCNC(C)Cc1cc(OC)c(Br)cc1OC` (stereo unspecified), the values for the Ki in assay [1] and in assay [2] were more than 10000 nM and 2460 nM, respectively. Besides, the Selectivity in assay [3] was less than 1.

`COc1ccc(OC)c(CC(C)N)c1` (stereo unspecified) came in with a Ki in assay [1] of 1220 nM.

For `COc1cc(C)ccc1CCN`, the figures for the Ki in assay [1] and in assay [2] were 110 nM and 825 nM, respectively. In addition, in assay [3], the Selectivity came to 7.

For `COc1cc(I)ccc1CC(C)N` (stereo unspecified), the Ki is 130 nM in assay [1] and 580 nM in assay [2]. In addition, in assay [3], the Selectivity turned out to be 5.

For `COc1cc(Br)ccc1CC(C)N` (stereo unspecified), the Ki is 100 nM in assay [1] and 830 nM in assay [2]. For the same molecule, the Selectivity in assay [3] stood at 8.

As to `CCCc1ccc(CC(C)NC)cc1` (stereo unspecified), the Ki in assay [1] is 1930 nM; in assay [2] it was 2525 nM. The Selectivity in assay [3] is 1.

Molecule `CCCCc1cc(OC)c(CC(C)N)cc1OC` (stereo unspecified) came in with a Ki in assay [1] of 26 nM. Also, in assay [3], the Selectivity was found to be 2.

For the molecule `COc1cc(C)ccc1CC(C)N` (stereo unspecified), the results for the Ki in assay [1] and in assay [2] were 610 nM and 1435 nM, respectively. Besides, the Selectivity in assay [3] was determined as 2.

As for `COc1cccc(Br)c1CC(C)N` (stereo unspecified), the Ki in assay [1] is 1560 nM; in assay [2], more than 10000 nM. Besides, the Selectivity in assay [3] was more than 6.

`CC(N)Cc1ccc(OC(=O)c2ccccc2)cc1` (stereo unspecified) came in with a Ki in assay [4] of 1210 nM.

In the case of `COc1cc(Br)ccc1CCN`, the Ki was 220 nM in assay [1] and 1030 nM in assay [2]. For the same molecule, the Selectivity in assay [3] amounted to 5.

Consider `Cc1ccc(CC(C)N)cc1` (stereo unspecified), for which the Ki in assay [4] and in assay [5] was more than 10000 nM each time.

On to `CNC(C)Cc1ccc(C)cc1OC` (stereo unspecified), for which the Ki in assay [1] was 1480 nM.

Regarding `CCOc1cc(OC)c(CC(C)N)cc1OC` (stereo unspecified), the Ki in assay [1] was 2300 nM. Also, in assay [3], the Selectivity came to 1.

Consider `COc1ccc(CC(C)N)c(OC)c1` (stereo unspecified), for which the Ki is 4480 nM in assay [1] and more than 10000 nM in assay [2]. The Selectivity in assay [3] is more than 2.

`COc1cc(CC(C)N)c(OC)cc1I` (stereo unspecified) gave a Ki in assay [1] of 30 nM. In assay [3], the Selectivity is 0.6.

`CCCc1ccc(CC(C)N)cc1` (stereo unspecified): the Ki in assay [4] was determined as 1250 nM; in assay [5] it was 2345 nM. The Selectivity in assay [3] stood at 2.

In assay [1], `CCCc1cc(OC)c(CC(C)N)cc1OC` (stereo unspecified) yielded an inhibition constant Ki of 14 nM. The Selectivity in assay [3] is 5.

`CCCOC(=O)c1cc(OC)c(CC(C)N)cc1OC` (stereo unspecified) had a Ki in assay [1] of more than 10000 nM. In assay [3], the Selectivity is less than 1.

In the case of `CNC(C)Cc1cc(OC)c(Br)cc1OC` (stereo unspecified), the Ki in assay [1] stood at 98 nM; in assay [2], 80 nM. For the same molecule, the Selectivity in assay [3] came to 1.

As to `CCOc1ccc(CC(C)N)cc1` (stereo unspecified), the Ki in assay [4] and in assay [2] was more than 10000 nM throughout.

What is called Ki is a dissociation constant, usually derived from enzyme kinetics or from competition with a known ligand. Low readings indicate tighter binding, high ones weaker binding.
